PMC9055537 (RSC Advances, 2020)
Where a SMILES comes first, the peptide text is derived from it. [ ]: non-standard residue; d: D form. Nva = CCC[C@H](N)C(=O)O; Aib = CC(C)(N)C(=O)O

What follows are compounds tested on PC-12 cells (assay: Cytotoxicity studies, MTT assay). Conditions: highest tested concentration 20 μM, 6 h, MTT OD570, triplicate.
Type: cell-based, rat
How it was run: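 PC-12 cells were exposed to the test peptide alone at the stated dose for 6 h, with no Aβ added, and viability was read by MTT assay. Untreated cells were set as 100% (positive control). Samples were run in triplicate in three individual experiments and the readings were averaged (<5% variation).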

SMILES | cytotoxicity, % viable PC-12 cells
CC[C@H](C)[C@H](NC(=O)[C@@H](NC(=O)[C@H](N)Cc1ccccc1)C(C)C)C(=O)N[C@@H](C)C(N)=O [12c, D-Phe-Val-Ile-Ala-NH2] (H-[dF]VIA-NH2) | negligible cytotoxicity

These compounds were tested against preformed Aβ42 fibrils (Homo sapiens, UniProt P05067) (assay: Thioflavin-T assay, deformation of preformed Aβ42 fibrils). Conditions: 24 h, test peptide 0.5 μM (1:0.1), Aβ42 2 μM pre-aggregated 24 h.
Sequence of preformed Aβ42 fibrils (P05067 672-713): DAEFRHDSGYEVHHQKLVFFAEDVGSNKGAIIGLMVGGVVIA
Type: biochemical

SMILES | % Deformation of preformed Aβ42 fibrils [%]
CC[C@H](C)[C@H](NC(=O)[C@@H](NC(=O)[C@H](N)Cc1ccccc1)C(C)C)C(=O)N[C@@H](C)C(N)=O [12c, D-Phe-Val-Ile-Ala-NH2] (H-[dF]VIA-NH2) | 33.7

Same assay, conditions: 24 h, test peptide 1 μM (1:0.5), Aβ42 2 μM pre-aggregated 24 h

SMILES | % Deformation of preformed Aβ42 fibrils [%]
CC[C@H](C)[C@H](NC(=O)[C@@H](NC(=O)[C@H](N)Cc1ccccc1)C(C)C)C(=O)N[C@@H](C)C(N)=O [12c, D-Phe-Val-Ile-Ala-NH2] (H-[dF]VIA-NH2) | 34.9

Same assay, conditions: 24 h, test peptide 2 μM (1:1), Aβ42 2 μM pre-aggregated 24 h

SMILES | % Deformation of preformed Aβ42 fibrils [%]
CC[C@H](C)[C@H](NC(=O)[C@@H](NC(=O)[C@H](N)Cc1ccccc1)C(C)C)C(=O)N[C@@H](C)C(N)=O [12c, D-Phe-Val-Ile-Ala-NH2] (H-[dF]VIA-NH2) | 57.5

What follows are compounds tested against Aβ42 (Homo sapiens, UniProt P05067) (assay: Thioflavin-T fluorescence assay, inhibition of Aβ42 aggregation). Conditions: 24 h, read-out: % inhibition of Aβ42 aggregation (ThT fluorescence), test peptide 10 μM (1:5), Aβ42 2 μM, co-incubated 24 h at 37 °C, λex 440 nm, λem 485 nm, mean of triplicate.
Sequence of Aβ42 (P05067 672-713): as above
Type: biochemical

SMILES | inhibition at 10 µM [%]
CC[C@H](C)[C@H](NC(=O)C(C)(C)NC(=O)[C@@H](N)C(C)C)C(=O)N[C@@H](C)C(N)=O [13d, Val-Aib-Ile-Ala-NH2] (H-V[Aib]IA-NH2) | 45.3
CC[C@@H](C)[C@@H](NC(=O)[C@@H](N)C(C)C)C(=O)N[C@H](C(=O)N[C@@H](C)C(N)=O)[C@@H](C)CC [13b, Val-D-Ile-Ile-Ala-NH2] (H-V[dI]IA-NH2) | 49.4
CC[C@H](C)[C@H](NC(=O)[C@@H](NC(=O)[C@@H](N)C(C)C)C(C)C)C(=O)NC(C)(C)C(N)=O [15b, Val-Val-Ile-Aib-NH2] (H-VVI[Aib]-NH2) | 35.1
CC[C@H](C)[C@H](NC(=O)[C@@H](NC(=O)[C@@H](N)Cc1ccccc1)C(C)C)C(=O)N[C@@H](C)C(N)=O [12b, Phe-Val-Ile-Ala-NH2] (H-FVIA-NH2) | 77.6
CC[C@@H](C)[C@@H](NC(=O)[C@@H](NC(=O)[C@@H](N)C(C)C)C(C)C)C(=O)N[C@@H](C)C(N)=O [14a, Val-Val-D-Ile-Ala-NH2] (H-VV[dI]A-NH2) | 21.8
CC(C)C[C@H](NC(=O)[C@@H](NC(=O)[C@@H](N)C(C)C)C(C)C)C(=O)N[C@@H](C)C(N)=O [14b, Val-Val-Leu-Ala-NH2] (H-VVLA-NH2) | 0
CC[C@H](C)[C@H](NC(=O)[C@@H](NC(=O)[C@@H](N)C(C)C)C(C)C)C(=O)N[C@H](C(N)=O)C(C)C [15d, Val-Val-Ile-Val-NH2] (H-VVIV-NH2) | 11
CC[C@H](C)[C@H](NC(=O)[C@@H]1CCCN1C(=O)[C@@H]1CCCN1)C(=O)N[C@@H](C)C(N)=O [16a, Pro-Pro-Ile-Ala-NH2] (H-PPIA-NH2) | 14.2
CC[C@H](C)[C@H](NC(=O)[C@@H](NC(=O)[C@H]1CCCN1)C(C)C)C(=O)N[C@@H](C)C(N)=O [12d, D -Pro-Val-Ile-Ala-NH2] (H-[dP]VIA-NH2) | 39.8
CC[C@H](C)[C@H](NC(=O)[C@@H](NC(=O)[C@H](N)C(C)C)C(C)C)C(=O)N[C@@H](C)C(N)=O [12a, D -Val-Val-Ile-Ala-NH2] (H-[dV]VIA-NH2) | 82.1
CC[C@H](C)[C@H](NC(=O)[C@@H](NC(=O)[C@@H](N)C(C)C)C(C)C)C(=O)N[C@@H](CC(C)C)C(N)=O [15e, Val-Val-Ile-Leu-NH2] (H-VVIL-NH2) | 31.2
CC[C@H](C)[C@H](NC(=O)[C@H](NC(=O)[C@@H](N)C(C)C)C(C)C)C(=O)N[C@@H](C)C(N)=O [13a, Val-D-Val-Ile-Ala-NH2] (H-V[dV]IA-NH2) | 15.7
CCC[C@H](N)C(=O)N[C@H](C(=O)N[C@H](C(=O)N[C@@H](C)C(N)=O)[C@@H](C)CC)C(C)C [12e, Nva-Val-Ile-Ala-NH2] (H-[Nva]VIA-NH2) | 70.3
CC[C@H](C)[C@H](NC(=O)[C@@H](NC(=O)[C@@H](N)C(C)C)C(C)C)C(=O)N[C@H](C)C(N)=O [15a, Val-Val-Ile-D-Ala-NH2] (H-VVI[dA]-NH2) | 23.2
